Results reported in PMC10432884 (Clinical and Translational Science, 2023).
Read-outs that look alike come from different tables or passages of the source.

What was measured:
[1] = MAD phase pharmacokinetics; assay type: in vivo, human; details: for Cmax / concentration at 1 day / concentration at 11 day / concentration at 12 day / concentration at 13 day / concentration at 14 day / Tmax / AUC: human, plasma, oral; for Cmax: C max; for concentration at 1 day / concentration at 11 day / concentration at 12 day / concentration at 13 day / concentration at 14 day: C trough; for concentration at 11 day: day 11; for concentration at 12 day: day 12; for concentration at 13 day: day 13; for AUC: AUC τ
Procedure, shortened: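 MAD phase, 2–15 mg q.d. oral for 14 days. Plasma was sampled predose daily and 15 min–48 h on days 1 and 14. Urine was pooled over 24 h on days 1 and 14. One CSF sample was taken 3 h postdose on day 7 (10 mg cohort). All matrices were assayed by validated LC-MS/MS. Derived: Cmax, Tmax, t1/2, AUCτ, Ctrough, peak-to-trough ratio, accumulation ratios, and CSF/plasma ratio corrected for protein binding. Results reported as geometric means (95% CI) and medians.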

healthy subjects [2] = assay: MAD phase CNS test battery; assay type: in vivo, human
[3] = Plasma protein binding, equilibrium dialysis; assay type: in vitro ADME, human; details: assumed from protein binding
Procedure, shortened: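 In vitro equilibrium dialysis of test compound at 1 and 10 μM in human plasma (also mouse, rat, dog and monkey). Mean percentage bound was determined. The free fraction was used to correct CSF/plasma concentration ratios.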

healthy subjects [4] = test system: healthy subjects
[5] = 5 mg, Median, MAD 5 mg q.d., day 14
[6] = 10 mg, GeoMean, MAD 10 mg q.d., day 1
[7] = 10 mg, GeoMean, MAD 10 mg q.d., day 14
[8] = 10 mg, Median, MAD 10 mg q.d., day 1
[9] = 10 mg, Median, MAD 10 mg q.d., day 14
[10] = 15 mg, GeoMean, MAD 15 mg q.d., day 1
[11] = 15 mg, GeoMean, MAD 15 mg q.d., day 14
[12] = 15 mg, Median, MAD 15 mg q.d., day 1
[13] = 15 mg, Median, MAD 15 mg q.d., day 14
[14] = MAD pooled zagociguat group (n = 32)
[15] = same subject, 2 mg q.d., day 30

`Fc1ccccc1Cc1nc(-c2nc(C(F)(F)F)n[nH]2)cn2ccnc12` [zagociguat, 8‐(2‐fluorobenzyl)‐6‐(3‐(trifluoromethyl)‐1H‐1,2,4‐triazol‐5‐yl)imidazo[1,2‐a]pyrazine] gave a Cmax [1, 5] of 2230 ng/mL, a concentration at 1 day ([1]; 5 mg, GeoMean, MAD 5 mg q.d., day 1) of 389 ng/mL and a concentration at 11 day ([1]; 5 mg, GeoMean, MAD 5 mg q.d.) of 1480 ng/mL. It also gave a concentration at 12 day ([1]; 5 mg, GeoMean, MAD 5 mg q.d.) of 1500 ng/mL, a concentration at 13 day ([1]; 5 mg, GeoMean, MAD 5 mg q.d.) of 1510 ng/mL and a concentration at 14 day ([1]; 5 mg, GeoMean, MAD 5 mg q.d., day 14) of 1540 ng/mL. It also gave a concentration at 1 day ([1]; 5 mg, Median, MAD 5 mg q.d., day 1) of 410 ng/mL, a concentration at 11 day ([1]; 5 mg, Median, MAD 5 mg q.d.) of 1540 ng/mL and a concentration at 12 day ([1]; 5 mg, Median, MAD 5 mg q.d.) of 1580 ng/mL. For the same molecule, the concentration at 13 day ([1]; 5 mg, Median, MAD 5 mg q.d.) was 1580 ng/mL, the concentration at 14 day [1, 5] was 1640 ng/mL and the Tmax ([1]; 5 mg, T max, Median, MAD 5 mg q.d., day 1) was 2 h. The Tmax ([1]; 5 mg, T max, Median, MAD 5 mg q.d., day 14) was 3 h, the AUC [1, 6] was 20100 ng·h/mL and the AUC [1, 7] was 76800 ng·h/mL. The AUC [1, 8] was 21500 ng·h/mL, the AUC [1, 9] was 82100 ng·h/mL and the Cmax [1, 6] was 1070 ng/mL. It also gave a Cmax [1, 7] of 3910 ng/mL, a Cmax [1, 8] of 1140 ng/mL and a Cmax [1, 9] of 4050 ng/mL. It also gave a concentration at 1 day [1, 6] of 751 ng/mL, a concentration at 11 day ([1]; 10 mg, GeoMean, MAD 10 mg q.d.) of 2760 ng/mL and a concentration at 12 day ([1]; 10 mg, GeoMean, MAD 10 mg q.d.) of 2910 ng/mL. It also gave a concentration at 13 day ([1]; 10 mg, GeoMean, MAD 10 mg q.d.) of 2840 ng/mL, a concentration at 14 day [1, 7] of 2850 ng/mL and a concentration at 1 day [1, 8] of 750 ng/mL. It also gave a concentration at 11 day ([1]; 10 mg, Median, MAD 10 mg q.d.) of 3090 ng/mL, a concentration at 12 day ([1]; 10 mg, Median, MAD 10 mg q.d.) of 3240 ng/mL and a concentration at 13 day ([1]; 10 mg, Median, MAD 10 mg q.d.) of 3190 ng/mL. For the same molecule, the concentration at 14 day [1, 9] was 2820 ng/mL, the Tmax ([1]; 10 mg, T max, Median, MAD 10 mg q.d., day 1) was 3 h and the Tmax ([1]; 10 mg, T max, Median, MAD 10 mg q.d., day 14) was 2.2 h. It also gave an AUC [1, 10] of 31300 ng·h/mL, an AUC [1, 11] of 116000 ng·h/mL and an AUC [1, 12] of 30100 ng·h/mL. It also gave an AUC [1, 13] of 112000 ng·h/mL, a Cmax [1, 10] of 1620 ng/mL and a Cmax [1, 11] of 5850 ng/mL. It also gave a Cmax [1, 12] of 1530 ng/mL, a Cmax [1, 13] of 5800 ng/mL and a Tmax ([1]; 15 mg, T max, Median, MAD 15 mg q.d., day 1) of 3 h. For the same molecule, the Tmax ([1]; 15 mg, T max, Median, MAD 15 mg q.d., day 14) was 3.5 h, the Tmax ([1]; Median observed T max, range, MAD all doses, days 1 and 14) was 1 to 3.5 h and the Drug accumulation ([1]; treatment period of 14 days) was “moderate drug accumulation”. The “pEEG and CNS tests, differences between placebo and zagociguat groups” value (healthy subjects [2]) was “No dose‐dependent or consistent statistically significant differences”, the “Free zagociguat concentration in human plasma, of total concentration” value [3] was 1.11% and the “Subjects discontinued from study drug due to ≥1 TEAE” value (from here on “Subjects discontinued”) (healthy subjects [4]; MAD 2 mg (n = 8)) was 0 n. The “Subjects with ≥1 SAE” value (healthy subjects [4]; MAD 2 mg (n = 8)) was 0 n, the “Subjects with ≥1 TEAE” value (healthy subjects [4]; MAD 2 mg (n = 8)) was 6 (75%) n (%) and the “Subjects with ≥1 study drug related TEAE” value (healthy subjects [4]; MAD 2 mg (n = 8)) was 6 n. For the same molecule, the TEAEs (healthy subjects [4]; MAD 2 mg (n = 8)) was 17 n, the “Subjects discontinued” value (healthy subjects [4]; MAD 5 mg (n = 8)) was 0 n and the “Subjects with ≥1 SAE” value (healthy subjects [4]; MAD 5 mg (n = 8)) was 0 n. For the same molecule, the “Subjects with ≥1 TEAE” value (healthy subjects [4]; MAD 5 mg (n = 8)) was 8 (100%) n (%), the “Subjects with ≥1 study drug related TEAE” value (healthy subjects [4]; MAD 5 mg (n = 8)) was 7 n and the TEAEs (healthy subjects [4]; MAD 5 mg (n = 8)) was 27 n. For the same molecule, the “Subjects discontinued” value (healthy subjects [4]; MAD 10 mg (n = 8)) was 0 n, the “Subjects with ≥1 SAE” value (healthy subjects [4]; MAD 10 mg (n = 8)) was 0 n and the “Subjects with ≥1 TEAE” value (healthy subjects [4]; MAD 10 mg (n = 8)) was 8 (100%) n (%). For the same molecule, the “Subjects with ≥1 study drug related TEAE” value (healthy subjects [4]; MAD 10 mg (n = 8)) was 5 n, the TEAEs (healthy subjects [4]; MAD 10 mg (n = 8)) was 19 n and the “Subjects with GI TEAEs” value (healthy subjects [4]; MAD 10 mg group) was “five”. The “Subjects discontinued” value (healthy subjects [4]; MAD 15 mg (n = 8)) was 0 n, the “Subjects with ≥1 SAE” value (healthy subjects [4]; MAD 15 mg (n = 8)) was 0 n and the “Subjects with ≥1 study drug related TEAE” value (healthy subjects [4]; MAD 15 mg (n = 8)) was 5 n. The TEAEs (healthy subjects [4]; MAD 15 mg (n = 8)) was 18 n, the Orthostatic hypotension events (healthy subjects [4]; MAD phase) was “No orthostatic hypotension events” and the “Subjects discontinued” value (healthy subjects [4]; [14]) was 0 n. The “Subjects with ≥1 SAE” value (healthy subjects [4]; [14]) was 0 n, the “Subjects with ≥1 study drug related TEAE” value (healthy subjects [4]; [14]) was 23 n and the TEAEs (healthy subjects [4]; [14]) was 81 n. The Tolerability (healthy subjects [4]; multiple doses up to 15 mg q.d. for 14 days) was “well‐tolerated with no safety signals”, the “AST, peak” value (healthy subjects [4]; one subject, 2 mg q.d., day 16 (after last dose), normal range < 35 U/L) was 49 U/L and the “ALT, peak” value (healthy subjects [4]; one subject, 2 mg q.d., day 16 (after last dose), normal range < 45 U/L) was 92 U/L. The “GGT, peak” value (healthy subjects [4]; one subject, 2 mg q.d., day 16 (after last dose), normal range < 55 U/L) was 22 U/L, the ALT at follow-up (healthy subjects [4]; [15]) was 49 U/L and the AST at follow-up (healthy subjects [4]; [15]) was 43 U/L. For the same molecule, the GGT at follow-up (healthy subjects [4]; [15]) was 23 U/L.
